Measured values from ChEMBL document CHEMBL4689842, “EUbOPEN Chemogenomics Library wave 1” (2021).

Test system: Fibroblast
Test: Multiplex assay against human fibroblast
Type: toxicity, cell-based
Method in brief: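 Phenotypes for tubulin, mitochondrial mass and membrane permeability are expressed as per cents of healthy-nucleus cells. Cells were stained live at seeding with Hoechst33342, BioTracker Green Microtubule Cytoskeleton Dye, MitoTracker Red and Annexin V Alexa Fluor 680, then imaged after compound addition on a CQ1 microscope at 37°C and 5% CO2. Machine-learning gating in CellPathfinder separated Hoechst high-intensity objects from normal cells, divided normal cells by nuclear state (healthy, pyknosed, fragmented) and divided pyknosed cells into mitotic or apoptotic.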

[1] = 12 h, 1 µM, compound concentration 1 uM, replicate 1
[2] = 12 h, 1 µM, compound concentration 1 uM, replicate 2
[3] = 12 h, 10 µM, compound concentration 10 uM, replicate 1
[4] = 12 h, 10 µM, compound concentration 10 uM, replicate 2
[5] = 24 h, 1 µM, compound concentration 1 uM, replicate 1
[6] = 24 h, 1 µM, compound concentration 1 uM, replicate 2
[7] = 24 h, 10 µM, compound concentration 10 uM, replicate 1
[8] = 24 h, 10 µM, compound concentration 10 uM, replicate 2
[9] = 48 h, 1 µM, compound concentration 1 uM, replicate 1
[10] = 48 h, 1 µM, compound concentration 1 uM, replicate 2
[11] = 48 h, 10 µM, compound concentration 10 uM, replicate 1
[12] = 48 h, 10 µM, compound concentration 10 uM, replicate 2

C[C@]12CC[C@@H]3c4ccc(O)cc4CC[C@H]3[C@@H]1CC[C@@H]2O [ESTRADIOL]
Population Apoptotic (%) [1]: 73%
Population Fragmented Nuclei (%) [1]: 30%
Population Healthy Nuclei (%) [1]: 50%
Population Hoechst High Intensity Objects (%) [1]: 21%
Population Membrane Permeable-Phenotype (%) [1]: 20%
Population Mitochondria Different-Phenotype (%) [1]: 9%
Population Mitotic Cells (%) [1]: 26%
Population Normal (%) [1]: 78%
Population Pyknosed Nuclei (%) [1]: 18%
Population Tubulin-Different-Phenotype (%) [1]: 46%
Population Apoptotic (%) [2]: 50%
Population Fragmented Nuclei (%) [2]: 8%
Population Healthy Nuclei (%) [2]: 86%
Population Hoechst High Intensity Objects (%) [2]: 5%
Population Membrane Permeable-Phenotype (%) [2]: 4%
Population Mitochondria Different-Phenotype (%) [2]: 8%
Population Mitotic Cells (%) [2]: 50%
Population Normal (%) [2]: 94%
Population Pyknosed Nuclei (%) [2]: 5%
Population Tubulin-Different-Phenotype (%) [2]: 14%
Population Apoptotic (%) [3]: 75%
Population Fragmented Nuclei (%) [3]: 24%
Population Healthy Nuclei (%) [3]: 57%
Population Hoechst High Intensity Objects (%) [3]: 14%
Population Membrane Permeable-Phenotype (%) [3]: 20%
Population Mitochondria Different-Phenotype (%) [3]: 7%
Population Mitotic Cells (%) [3]: 25%
Population Normal (%) [3]: 85%
Population Pyknosed Nuclei (%) [3]: 18%
Population Tubulin-Different-Phenotype (%) [3]: 33%
Population Apoptotic (%) [4]: 25%
Population Fragmented Nuclei (%) [4]: 9%
Population Healthy Nuclei (%) [4]: 77%
Population Hoechst High Intensity Objects (%) [4]: 8%
Population Membrane Permeable-Phenotype (%) [4]: 4%
Population Mitochondria Different-Phenotype (%) [4]: 12%
Population Mitotic Cells (%) [4]: 75%
Population Normal (%) [4]: 91%
Population Pyknosed Nuclei (%) [4]: 12%
Population Tubulin-Different-Phenotype (%) [4]: 25%
Population Apoptotic (%) [5]: 45%
Population Fragmented Nuclei (%) [5]: 33%
Population Healthy Nuclei (%) [5]: 50%
Population Hoechst High Intensity Objects (%) [5]: 18%
Population Membrane Permeable-Phenotype (%) [5]: 29%
Population Mitochondria Different-Phenotype (%) [5]: 3%
Population Mitotic Cells (%) [5]: 55%
Population Normal (%) [5]: 82%
Population Pyknosed Nuclei (%) [5]: 16%
Population Tubulin-Different-Phenotype (%) [5]: 43%
Population Apoptotic (%) [6]: 50%
Population Fragmented Nuclei (%) [6]: 4%
Population Healthy Nuclei (%) [6]: 89%
Population Hoechst High Intensity Objects (%) [6]: 3%
Population Membrane Permeable-Phenotype (%) [6]: 4%
Population Mitochondria Different-Phenotype (%) [6]: 9%
Population Mitotic Cells (%) [6]: 50%
Population Normal (%) [6]: 96%
Population Pyknosed Nuclei (%) [6]: 6%
Population Tubulin-Different-Phenotype (%) [6]: 14%
Population Apoptotic (%) [7]: 73%
Population Fragmented Nuclei (%) [7]: 22%
Population Healthy Nuclei (%) [7]: 60%
Population Hoechst High Intensity Objects (%) [7]: 11%
Population Membrane Permeable-Phenotype (%) [7]: 29%
Population Mitochondria Different-Phenotype (%) [7]: 9%
Population Mitotic Cells (%) [7]: 26%
Population Normal (%) [7]: 88%
Population Pyknosed Nuclei (%) [7]: 17%
Population Tubulin-Different-Phenotype (%) [7]: 35%
Population Apoptotic (%) [8]: 30%
Population Fragmented Nuclei (%) [8]: 18%
Population Healthy Nuclei (%) [8]: 68%
Population Hoechst High Intensity Objects (%) [8]: 3%
Population Membrane Permeable-Phenotype (%) [8]: 5%
Population Mitochondria Different-Phenotype (%) [8]: 11%
Population Mitotic Cells (%) [8]: 70%
Population Normal (%) [8]: 96%
Population Pyknosed Nuclei (%) [8]: 13%
Population Tubulin-Different-Phenotype (%) [8]: 43%
Population Apoptotic (%) [9]: 83%
Population Fragmented Nuclei (%) [9]: 42%
Population Healthy Nuclei (%) [9]: 51%
Population Hoechst High Intensity Objects (%) [9]: 24%
Population Membrane Permeable-Phenotype (%) [9]: 26%
Population Mitochondria Different-Phenotype (%) [9]: 0%
Population Mitotic Cells (%) [9]: 16%
Population Normal (%) [9]: 75%
Population Pyknosed Nuclei (%) [9]: 5%
Population Tubulin-Different-Phenotype (%) [9]: 42%
Population Apoptotic (%) [10]: 0%
Population Fragmented Nuclei (%) [10]: 24%
Population Healthy Nuclei (%) [10]: 74%
Population Hoechst High Intensity Objects (%) [10]: 14%
Population Membrane Permeable-Phenotype (%) [10]: 8%
Population Mitotic Cells (%) [10]: 100%
Population Normal (%) [10]: 85%
Population Pyknosed Nuclei (%) [10]: 1%
Population Tubulin-Different-Phenotype (%) [10]: 26%
Population Apoptotic (%) [11]: 66%
Population Fragmented Nuclei (%) [11]: 36%
Population Healthy Nuclei (%) [11]: 58%
Population Hoechst High Intensity Objects (%) [11]: 13%
Population Membrane Permeable-Phenotype (%) [11]: 11%
Population Mitochondria Different-Phenotype (%) [11]: 3%
Population Mitotic Cells (%) [11]: 33%
Population Normal (%) [11]: 86%
Population Pyknosed Nuclei (%) [11]: 5%
Population Tubulin-Different-Phenotype (%) [11]: 17%
Population Apoptotic (%) [12]: 0%
Population Fragmented Nuclei (%) [12]: 32%
Population Healthy Nuclei (%) [12]: 65%
Population Hoechst High Intensity Objects (%) [12]: 2%
Population Membrane Permeable-Phenotype (%) [12]: 16%
Population Mitochondria Different-Phenotype (%) [12]: 1%
Population Mitotic Cells (%) [12]: 100%
Population Normal (%) [12]: 97%
Population Pyknosed Nuclei (%) [12]: 2%
Population Tubulin-Different-Phenotype (%) [12]: 41%

CNC(=O)Nc1ccc2c(c1)[C@@]1(CC2)OC(=O)N(CC(=O)N(Cc2ccc(F)cc2)[C@@H](C)C(F)(F)F)C1=O [A-486]
Population Apoptotic (%) [1]: 68%
Population Fragmented Nuclei (%) [1]: 21%
Population Healthy Nuclei (%) [1]: 60%
Population Hoechst High Intensity Objects (%) [1]: 9%
Population Membrane Permeable-Phenotype (%) [1]: 31%
Population Mitochondria Different-Phenotype (%) [1]: 4%
Population Mitotic Cells (%) [1]: 31%
Population Normal (%) [1]: 90%
Population Pyknosed Nuclei (%) [1]: 18%
Population Tubulin-Different-Phenotype (%) [1]: 55%
Total Cell Count [1]: 291
Population Apoptotic (%) [2]: 75%
Population Fragmented Nuclei (%) [2]: 57%
Population Healthy Nuclei (%) [2]: 21%
Population Hoechst High Intensity Objects (%) [2]: 34%
Population Membrane Permeable-Phenotype (%) [2]: 41%
Population Mitochondria Different-Phenotype (%) [2]: 8%
Population Mitotic Cells (%) [2]: 25%
Population Normal (%) [2]: 65%
Population Pyknosed Nuclei (%) [2]: 21%
Population Tubulin-Different-Phenotype (%) [2]: 91%
Total Cell Count [2]: 87
Population Apoptotic (%) [3]: 55%
Population Fragmented Nuclei (%) [3]: 24%
Population Healthy Nuclei (%) [3]: 61%
Population Hoechst High Intensity Objects (%) [3]: 14%
Population Membrane Permeable-Phenotype (%) [3]: 7%
Population Mitochondria Different-Phenotype (%) [3]: 5%
Population Mitotic Cells (%) [3]: 45%
Population Normal (%) [3]: 85%
Population Pyknosed Nuclei (%) [3]: 14%
Population Tubulin-Different-Phenotype (%) [3]: 7%
Total Cell Count [3]: 160
Population Apoptotic (%) [4]: 33%
Population Fragmented Nuclei (%) [4]: 57%
Population Healthy Nuclei (%) [4]: 37%
Population Hoechst High Intensity Objects (%) [4]: 29%
Population Membrane Permeable-Phenotype (%) [4]: 15%
Population Mitochondria Different-Phenotype (%) [4]: 10%
Population Mitotic Cells (%) [4]: 66%
Population Normal (%) [4]: 70%
Population Pyknosed Nuclei (%) [4]: 5%
Population Tubulin-Different-Phenotype (%) [4]: 45%
Total Cell Count [4]: 77
Population Apoptotic (%) [5]: 56%
Population Fragmented Nuclei (%) [5]: 23%
Population Healthy Nuclei (%) [5]: 59%
Population Hoechst High Intensity Objects (%) [5]: 14%
Population Membrane Permeable-Phenotype (%) [5]: 17%
Population Mitochondria Different-Phenotype (%) [5]: 6%
Population Mitotic Cells (%) [5]: 43%
Population Normal (%) [5]: 85%
Population Pyknosed Nuclei (%) [5]: 17%
Population Tubulin-Different-Phenotype (%) [5]: 46%
Total Cell Count [5]: 300
Population Apoptotic (%) [6]: 71%
Population Fragmented Nuclei (%) [6]: 63%
Population Healthy Nuclei (%) [6]: 23%
Population Hoechst High Intensity Objects (%) [6]: 33%
Population Membrane Permeable-Phenotype (%) [6]: 50%
Population Mitochondria Different-Phenotype (%) [6]: 16%
Population Mitotic Cells (%) [6]: 28%
Population Normal (%) [6]: 66%
Population Pyknosed Nuclei (%) [6]: 13%
Population Tubulin-Different-Phenotype (%) [6]: 66%
Total Cell Count [6]: 78
Population Apoptotic (%) [7]: 60%
Population Fragmented Nuclei (%) [7]: 30%
Population Healthy Nuclei (%) [7]: 53%
Population Hoechst High Intensity Objects (%) [7]: 14%
Population Membrane Permeable-Phenotype (%) [7]: 12%
Population Mitochondria Different-Phenotype (%) [7]: 1%
Population Mitotic Cells (%) [7]: 39%
Population Normal (%) [7]: 85%
Population Pyknosed Nuclei (%) [7]: 15%
Population Tubulin-Different-Phenotype (%) [7]: 8%
Total Cell Count [7]: 177
Population Apoptotic (%) [8]: 100%
Population Fragmented Nuclei (%) [8]: 56%
Population Healthy Nuclei (%) [8]: 40%
Population Hoechst High Intensity Objects (%) [8]: 38%
Population Membrane Permeable-Phenotype (%) [8]: 25%
Population Mitochondria Different-Phenotype (%) [8]: 0%
Population Mitotic Cells (%) [8]: 0%
Population Normal (%) [8]: 61%
Population Pyknosed Nuclei (%) [8]: 4%
Population Tubulin-Different-Phenotype (%) [8]: 10%
Total Cell Count [8]: 81
